For series [1], the target named is T1, Phenylethanolamine N-methyltransferase (Bos taurus, UniProt P10938).
T1 sequence (P10938 whole entry): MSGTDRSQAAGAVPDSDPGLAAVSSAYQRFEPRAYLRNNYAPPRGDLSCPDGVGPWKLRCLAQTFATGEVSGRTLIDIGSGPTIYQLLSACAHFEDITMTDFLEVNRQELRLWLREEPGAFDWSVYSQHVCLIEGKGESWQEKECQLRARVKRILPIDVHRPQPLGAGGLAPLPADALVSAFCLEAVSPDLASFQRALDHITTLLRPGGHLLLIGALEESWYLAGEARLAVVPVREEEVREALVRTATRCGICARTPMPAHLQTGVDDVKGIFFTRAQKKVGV
In words: In vitro inhibition of compound towards phenylethanolamine N-methyltransferase(PNMT) isolated from bovine adrenal glands. Put shortly:
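Inhibition was measured on bovine adrenal PNMT partially purified through the isoelectric precipitation step. The radiochemical assay used phosphate buffer (pH 8.0) with unlabeled and [methyl-3H]AdoMet, 30 min at 37 °C. It was quenched with pH 10 borate buffer and extracted into toluene-isoamyl alcohol (7:3). Ki came from at least three inhibitor concentrations with phenylethanolamine as the variable substrate; compounds were tested as hydrochloride salts.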

Series [2] in a line: Activity of the substrate is measured as the ratio of 100*Vmax/Km. The method, boiled down:
(§1)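 Bovine adrenal PNMT, purified through the isoelectric precipitation step, was used. The radiochemical assay contained phosphate buffer (pH 8.0), unlabeled AdoMet, [methyl-3H]AdoMet and enzyme, incubated 30 min at 37 °C. It was stopped with borate buffer (pH 10) and extracted into toluene-isoamyl alcohol (7:3). Km and Vmax came from at least five concentrations of the variable substrate; compounds were tested as hydrochloride salts.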

Substrate in series [3]: NC[C@@H](O)c1ccccc1
Put plainly: (§2) In vitro enzyme kinetics (PNMT)of the compound expressed as turnover rate isolated from bovine adrenal glands. The method, boiled down:
as §1

Substrate in series [4]: NCC(O)c1cccc(-c2ccccc2)c1
The series is described as §2. Put shortly:
as §1

Substrate in series [5]: NCC(O)c1ccc(-c2ccccc2)cc1
The series is described as §2. Put shortly: as §1

Substrate in series [6]: NCC(O)c1cccc2c1Cc1ccccc1-2
Described as §2. The method, boiled down:
as §1

Substrate in series [7]: NCC(O)c1ccc2c(c1)Cc1ccccc1-2
Described as §2. Put shortly: as §1

Substrate in series [8]: NC[C@@H](O)c1ccccc1
In words: (§3) In vitro enzyme kinetics (PNMT) of the compound expressed as Michaelis constant isolated from bovine adrenal glands. The method, boiled down:
as §1

Substrate in series [9]: NCC(O)c1ccc(-c2ccccc2)cc1
Described as §3. Put shortly:
as §1

Substrate in series [10]: NCC(O)c1cccc2c1Cc1ccccc1-2
The series is described as §3. Put shortly:
as §1

Substrate in series [11]: NCC(O)c1ccc2c(c1)Cc1ccccc1-2
The description is as §3. The method, boiled down: as §1

As a reminder, the Ki is a measure of affinity in units of concentration, obtained from inhibition or displacement. A word on the Km: it is the substrate concentration at which the rate is half of its maximum.

Molecule `CC(N)c1cccc2c1Cc1ccccc1-2` (stereo unspecified) had a Ki in series [1] of 4.14 µM.
Take `NCC(O)c1ccc(-c2ccccc2)cc1` (stereo unspecified): the Ratio in series [2] turned out to be 5.2.
Same read-out and setting: to `NC[C@@H](O)c1ccccc1` belongs 3.1.
For `NCC(O)c1ccc2c(c1)Cc1ccccc1-2` (stereo unspecified), the Ratio in series [2] came out at 6.7.
`NCC(O)c1cccc(-c2ccccc2)c1` (stereo unspecified): the Ratio in series [2] is 0.07.
On to `CC(N)c1ccc2c(c1)Cc1ccccc1-2` (stereo unspecified), for which the Ki in [1] came to 185 µM.
Take `NCC(O)c1cccc2c1Cc1ccccc1-2` (stereo unspecified): the Ratio in series [2] is 0.015.

B1: Phenylethanolamine N-methyltransferase (Bos taurus), P10938 (protein)
chain: T1 sequence (P10938 whole entry)
On to B1, for which the Vmax (nM min-1 (mg of protein)-1) in [3] came to 2.2; in series [4], 0.46; in series [5] it was 4.3; in [6] it was 0.046; in series [7], 1.76. Besides, the Km in series [8] came out at 70 µM; in series [9] it was 82 µM; in series [10], 297 µM; in series [11], 26.3 µM.

The values are drawn from ChEMBL document CHEMBL1123963, “Conformational preference for the binding of biaryl substrates and inhibitors to the active site of phenylethanolamine N-methyltransferase” (J Med Chem, 1988).
